Reference: ChEMBL document CHEMBL1126860, “Efficient inhibition of human leukocyte elastase and cathepsin G by saccharin derivatives” (J Med Chem, 1993)
Activity calls are given as the source filed them. The rule behind the calls is not given here.

Tests used:
[1] = target: T1, Neutrophil elastase (Homo sapiens) (UniProt P08246); test: Apparent second-order inactivation rate constant was evaluated against human leukocyte Elastase; assay type: functional
T1 sequence (whole entry): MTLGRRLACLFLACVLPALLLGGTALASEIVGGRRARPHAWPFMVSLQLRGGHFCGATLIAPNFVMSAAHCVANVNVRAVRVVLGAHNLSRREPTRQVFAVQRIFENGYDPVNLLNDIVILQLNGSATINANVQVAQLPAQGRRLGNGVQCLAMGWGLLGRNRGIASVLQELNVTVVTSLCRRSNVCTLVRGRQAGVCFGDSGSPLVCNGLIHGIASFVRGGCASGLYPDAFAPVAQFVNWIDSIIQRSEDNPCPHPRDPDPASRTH

[2] = target: T1, Neutrophil elastase (Homo sapiens); test: Apparent second-order inactivation rate constant was evaluated against human leukocyte Elastase; Inactive; assay type: functional
In short: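 Incubation method: human leukocyte elastase (300 nM) with inhibitor in 0.1 M HEPES, pH 7.25, 1% DMSO. Aliquots withdrawn periodically and assayed for residual activity with methoxysuccinyl-Ala-Ala-Pro-Val p-nitroanilide. Pseudo-first-order k_obs taken from slopes of ln(Et/Eo) versus time, then expressed as k_obs/[I] (M⁻¹ s⁻¹). Kinetics analysed by the Kitz–Wilson method.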

| K obs / 1 1/Ms [1] | K obs / 1 1/Ms [2] | Structure (SMILES) |
| --- | --- | --- |
| 2240 | – | O=C(/C=C/c1ccccc1)OCN1C(=O)c2ccccc2S1(=O)=O |
| 140 | – | CC(=O)OCN1C(=O)c2ccccc2S1(=O)=O |
| 8390 | – | O=C(/C=C/Sc1ccccc1)OCN1C(=O)c2ccccc2S1(=O)=O |
| 800 | – | O=C(C[S+]([O-])c1ccccc1)OCN1C(=O)c2ccccc2S1(=O)=O (stereo unspecified) |
| 1790 | – | O=C(CSc1ccccc1)OCN1C(=O)c2ccccc2S1(=O)=O |
| 780 | – | O=C(CS(=O)(=O)c1ccccc1)OCN1C(=O)c2ccccc2S1(=O)=O |
| – | inactive | O=C1c2ccccc2S(=O)(=O)N1CO |
| 4750 | – | O=C1c2ccccc2S(=O)(=O)N1CF |
| 40 | – | O=C1c2ccccc2S(=O)(=O)N1Cn1ccnc1 |
| 2280 | – | O=C(CCc1ccccc1)OCN1C(=O)c2ccccc2S1(=O)=O |
| 5700 | – | O=C(/C=C\Sc1ccccc1)OCN1C(=O)c2ccccc2S1(=O)=O |
